Laboratory results as given in ChEMBL document CHEMBL5653623 (J Pharmacol Exp Ther, 2015).
Activity calls are given as the source filed them. No cut-off for these calls is given here.

How the values were obtained:
[1] = target: Leucine-rich repeat serine/threonine-protein kinase 2 (Mus musculus) (UniProt Q5S006); experiment: In vivo inhibition of LRRK2 in 20 weeks old MitoPark mouse kidney assessed as reduction in total LRRK2 protein level at 30 mg/kg/day administered for 15 weeks by Western blotting analysis; format: functional, organism-based
Sequence of Leucine-rich repeat serine/threonine-protein kinase 2 (Mus musculus) (Q5S006 whole entry): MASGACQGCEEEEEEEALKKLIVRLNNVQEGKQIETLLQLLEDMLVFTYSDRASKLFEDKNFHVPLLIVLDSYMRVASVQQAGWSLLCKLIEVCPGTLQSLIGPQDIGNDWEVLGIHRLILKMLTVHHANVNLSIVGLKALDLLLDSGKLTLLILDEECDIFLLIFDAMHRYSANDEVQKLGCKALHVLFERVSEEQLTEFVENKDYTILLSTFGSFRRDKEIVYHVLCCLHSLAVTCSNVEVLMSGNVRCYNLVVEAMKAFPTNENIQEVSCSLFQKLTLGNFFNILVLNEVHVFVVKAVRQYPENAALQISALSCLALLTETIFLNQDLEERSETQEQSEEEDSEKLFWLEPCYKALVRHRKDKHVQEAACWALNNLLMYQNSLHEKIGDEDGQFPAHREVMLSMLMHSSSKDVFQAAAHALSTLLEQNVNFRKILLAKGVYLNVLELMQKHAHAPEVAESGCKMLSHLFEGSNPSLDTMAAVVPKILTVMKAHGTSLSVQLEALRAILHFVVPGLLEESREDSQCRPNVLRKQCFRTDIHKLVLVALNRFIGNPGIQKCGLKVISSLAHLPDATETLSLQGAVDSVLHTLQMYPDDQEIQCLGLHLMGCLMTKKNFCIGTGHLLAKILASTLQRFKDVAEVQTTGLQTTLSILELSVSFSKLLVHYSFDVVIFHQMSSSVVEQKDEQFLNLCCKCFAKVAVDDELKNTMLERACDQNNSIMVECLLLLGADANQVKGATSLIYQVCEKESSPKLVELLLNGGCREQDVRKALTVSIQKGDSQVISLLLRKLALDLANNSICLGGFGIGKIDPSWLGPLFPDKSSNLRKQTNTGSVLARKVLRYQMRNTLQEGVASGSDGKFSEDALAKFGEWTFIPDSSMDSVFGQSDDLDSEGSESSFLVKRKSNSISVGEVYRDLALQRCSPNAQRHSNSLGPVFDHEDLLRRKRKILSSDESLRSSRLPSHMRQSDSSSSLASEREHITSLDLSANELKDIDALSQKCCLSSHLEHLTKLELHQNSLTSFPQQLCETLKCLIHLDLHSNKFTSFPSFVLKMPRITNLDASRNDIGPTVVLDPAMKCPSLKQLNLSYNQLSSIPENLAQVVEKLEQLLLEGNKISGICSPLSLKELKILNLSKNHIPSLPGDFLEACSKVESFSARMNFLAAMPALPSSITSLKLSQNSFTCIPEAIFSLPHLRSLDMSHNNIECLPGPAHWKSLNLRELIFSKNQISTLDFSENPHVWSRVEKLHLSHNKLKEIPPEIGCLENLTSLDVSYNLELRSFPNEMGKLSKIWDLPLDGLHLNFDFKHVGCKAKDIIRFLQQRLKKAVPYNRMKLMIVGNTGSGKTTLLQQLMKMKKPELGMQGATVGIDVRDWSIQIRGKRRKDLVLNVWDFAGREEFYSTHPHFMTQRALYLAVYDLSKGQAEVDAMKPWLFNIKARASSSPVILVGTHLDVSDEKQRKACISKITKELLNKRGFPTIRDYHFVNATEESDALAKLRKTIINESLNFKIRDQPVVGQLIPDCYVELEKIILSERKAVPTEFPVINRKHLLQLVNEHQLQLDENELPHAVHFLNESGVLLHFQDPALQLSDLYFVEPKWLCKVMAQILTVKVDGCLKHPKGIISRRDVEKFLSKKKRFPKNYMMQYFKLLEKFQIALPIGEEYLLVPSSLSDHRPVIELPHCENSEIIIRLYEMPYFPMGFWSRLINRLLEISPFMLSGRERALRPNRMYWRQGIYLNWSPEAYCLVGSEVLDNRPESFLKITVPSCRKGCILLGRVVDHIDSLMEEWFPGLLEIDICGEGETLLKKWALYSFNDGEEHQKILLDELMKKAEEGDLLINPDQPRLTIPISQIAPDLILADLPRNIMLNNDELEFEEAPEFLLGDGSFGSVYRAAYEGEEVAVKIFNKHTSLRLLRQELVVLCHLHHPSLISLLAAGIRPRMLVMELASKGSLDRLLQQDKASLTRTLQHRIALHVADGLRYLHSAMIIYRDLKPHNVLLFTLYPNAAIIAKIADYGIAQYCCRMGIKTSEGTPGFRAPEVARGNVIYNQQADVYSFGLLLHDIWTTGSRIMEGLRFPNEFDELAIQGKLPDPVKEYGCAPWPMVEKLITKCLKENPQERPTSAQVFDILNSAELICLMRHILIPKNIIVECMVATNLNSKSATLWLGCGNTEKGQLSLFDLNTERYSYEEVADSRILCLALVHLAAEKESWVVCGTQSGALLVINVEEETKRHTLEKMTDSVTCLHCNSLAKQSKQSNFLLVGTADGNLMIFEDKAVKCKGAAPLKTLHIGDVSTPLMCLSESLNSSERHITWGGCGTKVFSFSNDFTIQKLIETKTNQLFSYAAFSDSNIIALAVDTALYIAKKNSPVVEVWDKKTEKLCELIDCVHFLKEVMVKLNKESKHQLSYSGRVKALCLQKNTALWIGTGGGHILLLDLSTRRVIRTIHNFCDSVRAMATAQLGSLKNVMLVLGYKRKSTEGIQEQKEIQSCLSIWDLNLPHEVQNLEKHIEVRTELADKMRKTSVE
In short: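 MitoPark mice on drug-containing diet targeted to 30 mg/kg/day from 5 weeks of age, with the diet reformulated every 3 weeks to hold the target. Untreated-diet MitoPark and wild-type littermate controls. Killed by CO2 at 20 weeks of age. Lung and kidney taken from 5 mice per group for pSer935 and total LRRK2 immunoblots.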

[2] = target: Dual specificity protein kinase CLK4 (Homo sapiens, UniProt Q9HAZ1); experiment: Inhibition of CLK4 (unknown origin)
Sequence of Dual specificity protein kinase CLK4 (Q9HAZ1 whole entry): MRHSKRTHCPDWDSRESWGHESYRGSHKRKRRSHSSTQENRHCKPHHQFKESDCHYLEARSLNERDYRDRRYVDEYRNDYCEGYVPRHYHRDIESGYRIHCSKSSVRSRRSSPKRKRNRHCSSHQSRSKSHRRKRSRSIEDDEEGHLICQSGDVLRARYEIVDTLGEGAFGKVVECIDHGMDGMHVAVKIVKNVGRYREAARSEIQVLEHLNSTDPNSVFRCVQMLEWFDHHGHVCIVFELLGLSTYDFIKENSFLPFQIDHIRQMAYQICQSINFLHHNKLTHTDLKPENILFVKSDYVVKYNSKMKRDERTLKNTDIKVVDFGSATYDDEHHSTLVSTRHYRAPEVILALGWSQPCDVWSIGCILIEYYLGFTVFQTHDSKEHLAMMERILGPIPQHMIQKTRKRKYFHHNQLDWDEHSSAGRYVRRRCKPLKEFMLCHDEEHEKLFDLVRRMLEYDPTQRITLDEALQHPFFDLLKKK

[3] = Unbound plasma concentration in C57Bl/6 mouse administered for 11 days and measured after 24 hrs; format: ADME, cell-free; conditions: 264 h, time 11 day
In short: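 Male C57Bl/6 mice, singly housed on a reversed 12 h light cycle, were fed diet formulated to give 3, 10, 30, 60 or 120 mg/kg/day (assumes 3 g/day intake) or untreated diet for 11 days. Body weight and food intake were monitored. Spontaneous locomotion and rearing were recorded over 60 min. On day 11, mice were euthanized 4, 8 or 24 h after dark onset and plasma and brain drug levels measured; n = 5 per group.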

[4] = Unbound brain concentration in C57Bl/6 mouse at 100 mg/kg, po administered for 1 hr; format: ADME, organism-based; conditions: in vivo
[5] = Unbound brain concentration in C57Bl/6 mouse at 30 mg/kg, po administered for 1 hr; format: ADME, organism-based; conditions: in vivo
[6] = target: Leucine-rich repeat serine/threonine-protein kinase 2 (Mus musculus) (UniProt Q5S006); experiment: In vivo inhibition of LRRK2 in C57Bl/6 mouse brain assessed as reduction in pSer935 LRRK2 at 30 mg/kg administered for 11 days and measured for 4 to 24 hrs by Western blotting analysis; format: functional, organism-based; conditions: time 11.0 day
In short: (§1)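 Male C57Bl/6 mice, singly housed on a reversed light cycle. Fed drug diet targeted to 3, 10, 30, 60 or 120 mg/kg/day (assuming 3 g/day intake), or untreated diet, for 11 days. Killed 4, 8 or 24 h after dark-cycle onset, n = 5 per group. Cortex immunoblotted for pSer935/total LRRK2 and total LRRK2/GAPDH. Total LRRK2 detected with MJFF2 antibody.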

[7] = target: Leucine-rich repeat serine/threonine-protein kinase 2 (Mus musculus) (UniProt Q5S006); experiment: In vivo inhibition of LRRK2 in C57Bl/6 mouse brain assessed as total LRRK2 protein level at 3 to 120 mg/kg administered for 11 days and measured for 4 to 24 hrs by Western blotting analysis; format: functional, organism-based; conditions: dose 3-120 mg/kg, time 11.0 day; in short: as §1

inhibition [1]: Active
IC50 [2]: 225 nM
Drug uptake(free) [3]: Active
Drug uptake(free) [4]: 272.9 nM
Drug uptake(free) [5]: 91.8 nM
inhibition [6]: Active
inhibition [7]: inactive
Structure (SMILES): C[C@@H]1CN(c2cc(-c3n[nH]c4ccc(OC5(C)CC5)cc34)ncn2)C[C@H](C)O1 [MLi-2]
